# Statin myotox sup – protects C2C12 myotubes from simvastatin toxicity. rescue of ATP level, % at 7.49 µM. ATP luminescence, 48 h; scaled: DMSO 0, geranylgeraniol control 100. 330,000 compounds, 0.78% hits;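 active = mean ATP rescue above about 67%, or every replicate alone reaching that limit, limit read from the data, passing the limit was not always enough; inconclusive = no clear call, values can overlap the other calls; inactive = mean under the limit and some replicate under it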;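 note: myotubes were challenged with 10 µM simvastatin during compound exposure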
# SR-BI uptake up – SR-BI HDL lipid transfer activation | CHO ldlA[mSR-BI] cells, DiI-HDL uptake fluorescence, 3 h; 100 = double the neutral-control signal | activation, % at 12.5 µM | 320,000 compounds, 0.096% hits | AID 504775;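 active = mean replicate activation of at least 60% and every replicate at or above 60%; inconclusive = mean or all-replicate condition met, but not both; inactive = mean below 60% and not all replicates reaching 60%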;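 note: 0% = median plate neutral-control signal and 100% = twice that signal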
#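 material = CHO ldlA[mSR-BI] cells | medium = Ham's F12 with 0.5% BSA, HEPES 25 mM, pH 7.4 | reagent = fluorescent DiI-HDL, 10 µg/mL final | compound dosing = single-point compound dose | incubation = 3 h, 37 °C | measured by = bottom-read fluorescence, 550/595 nm | measure = HDL uptake via cellular fluorescence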
# SR-BI DiI inh – blocks mouse SR-BI lipid uptake from DiI-HDL. inhibition, % at 12.5 µM. Q61009. ldlA[mSR-BI] CHO cells, DiI-HDL uptake fluorescence, 3 h. 320,000 compounds, 0.96% hits. AID 488896;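 active = mean replicate inhibition of at least 70% and a set share of replicates each scoring 70 or more; inconclusive = meets just one of the two criteria; inactive = fails both criteria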;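 note: 0% = median of neutral control wells and 100% = median of positive control wells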
# Target sequence (Q61009 whole entry, looked up): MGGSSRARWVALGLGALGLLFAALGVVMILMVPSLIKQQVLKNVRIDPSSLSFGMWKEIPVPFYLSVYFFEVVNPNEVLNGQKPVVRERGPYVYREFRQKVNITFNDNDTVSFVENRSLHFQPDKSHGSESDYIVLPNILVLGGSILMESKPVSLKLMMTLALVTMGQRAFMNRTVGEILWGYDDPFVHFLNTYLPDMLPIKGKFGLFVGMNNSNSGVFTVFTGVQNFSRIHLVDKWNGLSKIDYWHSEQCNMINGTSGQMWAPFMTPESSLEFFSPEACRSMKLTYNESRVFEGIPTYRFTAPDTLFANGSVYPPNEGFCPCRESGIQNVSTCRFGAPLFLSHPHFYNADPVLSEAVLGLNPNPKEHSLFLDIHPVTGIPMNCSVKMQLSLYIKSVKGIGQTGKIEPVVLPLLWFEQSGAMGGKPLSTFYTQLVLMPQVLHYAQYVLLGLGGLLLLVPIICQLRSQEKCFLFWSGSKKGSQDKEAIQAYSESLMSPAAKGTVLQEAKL
# Vif imaging – inhibitors of HIV Vif; HEK293T cells, Vif self-association by quenched fluorescence, imaging, 24 h; inhibition, % at 7.49 µM; 340,000 compounds, 0.35% hits; in the data active = inhibition above about 50%, passing the limit was not always enough; inconclusive = no clear call, values can overlap the other calls; inactive = below about 31%
# * marks the source's active call; other numbers are inactive results; ? = inconclusive; / = no result given; + = active, no number. A selection: hits, their analogues and other compounds. The true share with any hit is near 1.7%.
SMILES,Statin myotox sup,SR-BI uptake up,SR-BI DiI inh,Vif imaging
CCc1c(C)sc(NC(=O)c2ccco2)c1C(=O)N1CCCCC1,116*,-5,5,-1
CN(C)c1ccc(C=NNC(=O)c2cccc3ccccc23)c(Cl)c1,/,-75,75*,-5
Cc1ccc(C)c(C(=O)COC(=O)c2cc([N+](=O)[O-])ccc2N2CCOCC2)c1,-5,-73,73*,16
COC(=O)c1ccc2c(=O)n(Cc3ccco3)c(SCC(=O)Nc3ccccc3Cl)nc2c1,2,-17,17,1
CCOC(=O)CSc1nc2sc3c(c2c(=O)[nH]1)CC(C)(CC)OC3 (configuration not stated),-10,2,-2,-9
Cc1nc(N2CCN(c3ccccc3)CC2)[nH]c(=O)c1CCC(C)C,86*,1,-1,-7
Oc1ccc(C[C@H]2CNC(=S)N2CC2CCCN2C[C@H](Cc2ccccc2)N2C[C@H](Cc3ccc(O)cc3)N(CCc3ccccc3)C2=S)cc1 (some centres not stated),3,108*,-108,-16
COc1cccc(-c2cc(NC=O)c3ncc(-c4cc(OC)c(OC)c(OC)c4)n3c2)c1,-46,/,/,77*
C[C@H](CO)N1C[C@H](C)[C@@H](CN(C)C)Oc2ncc(C#CCN(C)C)cc2C1=O,-9,/,/,/
CC(C)C12CN3CC(C(C)C)(CN(C1)C31C(=O)Nc3ccccc31)C2=O (configuration not stated),90*,-1,9,6
C[C@H](CO)N1C[C@H](C)[C@@H](CN(C)CC2CCCCC2)Oc2ccc(NS(=O)(=O)c3ccc(Cl)cc3)cc2CC1=O,123*,/,/,/
COc1ccc(-c2[nH]ncc2N=Nc2ccccc2)cc1,/,-61,61,2
CCOc1cccc(C=NNc2ccc(S(=O)(=O)Nc3ccccc3C(=O)O)cc2[N+](=O)[O-])c1O,109*,19,-19,-1
CN(C)c1ccc(/C=N/NC(=O)C(=O)/C=C2\NC3(CCCC3)Cc3ccccc32)cc1,/,-94,94*,-9
COc1ccc(NC(=O)Nc2ccc3c(c2)CC(=O)N([C@@H](C)CO)C[C@@H](C)[C@@H](CN(C)S(=O)(=O)c2ccc(OC)cc2)O3)cc1,5,/,/,/
CCCC#Cc1cnc2c(c1)C(=O)N([C@@H](C)CO)C[C@H](C)[C@@H](CN(C)C(=O)C1CCOCC1)O2,8,/,/,/
CN(C)CC(=O)Nc1ccc2c(c1)[C@@H]1C[C@@H](CC(=O)NCCc3ccccc3)O[C@@H](CO)[C@@H]1O2,-1,/,/,/
CCC(=O)N1CCCCN2[C@H](CO)[C@H](c3ccc(-c4cccnc4)cc3)[C@@H]2C1,0,/,/,/
COc1ccc(NC(=O)NCc2cccn2C)c(OC)c1,/,-85,85*,-4
CCCNC(=O)[C@@H]1[C@@H](CO)[C@@H]2Cn3c(ccc(-c4ccccc4F)c3=O)[C@@H]2N1C(=O)CC,-12,/,/,/
Cc1ccc(NC(=O)c2ccccc2N(C)S(C)(=O)=O)cc1C,106*,10,-10,6
O=C(c1cccc(F)c1)N1CCC2(CC1)NCCc1[nH]cnc12,1,/,-17,4
O=[N+]([O-])c1ccc(-c2ccc(/C=N/Nc3nc(N4CCCCC4)nc(N4CCCCC4)n3)o2)cc1,/,-77,?,7
C/C(=N\Nc1cc(C)nc(NCc2ccccc2)n1)c1ccc([N+](=O)[O-])cc1,/,-86,86*,-2
CCOC(=O)N1CCc2cc(OC)c(OC)c3c2c1cc1cc(OC)c(OC)cc13,/,-86,86*,24
SMILES,Statin myotox sup,SR-BI uptake up,SR-BI DiI inh,Vif imaging
Cc1nnc2ccc(-c3ccc(NS(=O)(=O)c4ccccc4F)cc3)nn12,/,-9,9,18
COc1cc(OC)c(NC(=O)CCCNC(=O)Cn2cnc3sc(C)c(C)c3c2=O)cc1Cl,19,-81,81*,-9
O=C(c1ccccc1CCc1ccccc1)N1CCOCC1,114*,-10,10,-2
CC(C)OC(=O)C(C)(C)Oc1ccc(C(=O)c2ccc(Cl)cc2)cc1,9,-93,93*,-2
CCn1cc([N+](=O)[O-])c(C(=O)N2N=C(c3ccc4ccccc4c3)CC2c2ccccc2O)n1 (configuration not stated),44,-10,10,/
CCOC(=O)Cn1c(=O)c2c(nc3n2CCCN3Cc2ccccc2)n(C)c1=O,-4,-2,2,-6
C[C@@H]1CN([C@H](C)CO)C(=O)c2cccc(NC(=O)C3CCOCC3)c2O[C@H]1CN(C)Cc1ccccc1,5,/,/,/
CC1CCN(C(=O)Cn2nnc(-c3cccs3)n2)CC1,9,19,-19,3
O=C(C[C@H]1CC[C@@H]2[C@H](COC[C@H](O)CN2CCC(F)(F)F)O1)NCc1ccc(Oc2ccccc2)cc1,72*,/,/,/
COc1cccc(/C=N\NC(=O)c2cc(OCC(F)(F)F)ccc2OCC(F)(F)F)c1,124*,-19,19,4
CCc1c(C)sc(NC(=O)c2ccco2)c1C(=O)N1CCOCC1,-1,-20,20,6
O=C(c1ccccc1)c1ccc(Cn2cc(CCCO)nn2)cc1,150*,35,-35,-20
Cc1cccc(N=C2NC(=O)S/C2=C\c2ccco2)c1,/,-56,56,1
CN1[C@H](C(=O)Nc2ccccc2)[C@@H](CO)[C@@H]2Cn3c(ccc(-c4ccccc4)c3=O)[C@@H]21,21,/,/,/
Cc1ccc(C(=O)c2sc3c(c2N)c(=O)[nH]c(=O)n3CCc2ccccc2)cc1,/,-18,18,-2
O=C(CCCCCn1c(=S)[nH]c2ccc(N3CCOCC3)cc2c1=O)NCc1ccccc1Cl,-37,-35,35,+
COc1ccc(-c2nn(-c3ccccc3)cc2C(=O)NC(=S)NNC(=O)c2ccncc2)cc1,20,-11,11,60*
Cc1noc(C)c1NC(=O)N[C@@H]1CC[C@H](CC(=O)NCCCN(C)C)O[C@H]1CO,-35,/,/,/
Cc1cccc(C)c1NC(=O)/C(C#N)=C/c1cccs1,84*,-7,7,30
C[C@H](CO)N1C[C@H](C)[C@@H](CN(C)Cc2ccc(Oc3ccccc3)cc2)Oc2ccc(NC(=O)CCC(F)(F)F)cc2CC1=O,93*,/,/,/
COc1ccc(-c2ccc(-c3nc4c(c(=O)[nH]c(=O)n4Cc4ccccc4)n3C)o2)c([N+](=O)[O-])c1,-40,-72,72*,-10
COc1ccc(CN(C)C[C@H]2Oc3ccc(NS(=O)(=O)c4ccc(Cl)cc4)cc3CC(=O)N([C@H](C)CO)C[C@H]2C)cc1,63,/,/,/
COc1cc(/C=N/NC(N)=O)ccc1OCC(=O)Nc1ccc(C)c(C)c1,/,-35,35,6
CCOC(=O)c1sc2nc(SCC(=O)NCc3ccco3)n(Cc3ccccc3)c(=O)c2c1C,/,-3,3,1
Cc1ccc(C(=O)C=CNNC(=O)c2ccccc2)cc1,2,-44,44,-6
CN1CCN(C(=O)C[C@@H]2C=C[C@@H](NC(=O)Nc3ccccc3F)[C@H](CO)O2)CC1,-1,/,/,/
Nc1nc2n[nH]nc2c(=O)[nH]1,90*,4,-4,?
CO[C@H]1CN(C)C(=O)c2cc(NC(=O)c3ccno3)ccc2OC[C@@H](C)NC[C@H]1C,-3,/,/,/

# Assay outcomes deposited in PubChem by Broad Institute.
